{"data": "Assay results of several laboratories", "target": "Ephrin type-A receptor 7 (EPHA7, Homo sapiens, UniProt Q15375)"}
{"SMILES": "Cn1cc(-c2cccc(N3CCc4c(sc5c4CC(C)(C)C5)C3=O)c2CO)cc(Nc2ccncn2)c1=O", "test": "enzyme activity, inhibitor", "conditions": "1 µM", "quantity": "inhibition", "value": "83%"}
{"SMILES": "N#CC1(c2ccccn2)CCN(Cc2cc(C(=O)O)c(=O)n3ccccc23)CC1", "test": "cell-free assay, competition with immobilised ligand", "conditions": "1 µM", "quantity": "remaining binding", "value": "100%"}
{"SMILES": "COc1cc(Nc2ncc(F)c(Nc3ccc4c(n3)NC(=O)C(C)(C)O4)n2)cc(OC)c1OC", "test": "binding, competition with immobilised ligand", "conditions": "10 µM", "quantity": "inhibition", "value": "100%"}
{"SMILES": "Nc1ncc(-c2nc(N3CCOCC3)nc(N3CCOCC3)n2)c(C(F)F)n1", "test": "cell-free assay, competition with immobilised ligand", "conditions": "10 µM", "quantity": "remaining binding", "value": "86%"}
{"SMILES": "COc1ncccc1-c1cnn2ccc(N3CCN(C(=O)OC(C)C)CC3)nc12", "test": "binding, competition with immobilised ligand", "conditions": "1 µM", "quantity": "remaining binding", "value": "100%"}
{"SMILES": "Cn1cc(-c2cc(F)cc(N3CCn4c(cc5c4CCCC5)C3=O)c2CO)cc(Nc2ccc(N3CCN(C4COC4)CC3)cn2)c1=O", "test": "enzyme activity, inhibitor", "conditions": "0.1 µM", "quantity": "inhibition", "value": "13%"}
{"SMILES": "CC(C)(C)c1cc(C=C(C#N)C#N)cc(Br)c1O", "test": "enzyme activity, inhibitor", "conditions": "0.5 µM", "quantity": "remaining activity", "value": "107%"}
{"SMILES": "Cc1nn(C)cc1-c1nc2c(N3CCN(Cc4ccc(Cl)cc4)CC3)c(Cl)cnc2[nH]1", "test": "binding, competition with immobilised ligand", "conditions": "1 µM", "quantity": "remaining binding", "value": "100%"}
{"SMILES": "Cn1cncc1[C@@](O)(COc1ccc(C#N)cc1-c1ccc(OC(F)(F)F)cc1)c1ccc(C#N)cc1", "test": "cell-free assay, competition with immobilised ligand", "conditions": "1 µM", "quantity": "remaining binding", "value": "100%"}
{"SMILES": "O=c1[nH]c2ccccc2n1C1CCN(Cc2ccc(-c3[nH]c4cc5ncnc5cc4nc3-c3ccccc3)cc2)CC1", "test": "cell-free assay", "conditions": "0.5 µM", "quantity": "remaining signal", "value": "109%"}
